Measurements published in ChEMBL document CHEMBL1122663, “Oligonucleotide structural parameters that influence binding of 5'-O-triphosphoadenylyl-(2'----5')-adenylyl-(2'----5')-adenosine to the 5'-O-triphosphoadenylyl-(2'----5')-adenylyl-(2'----5')-adenosine dependent endoribonuclease: chain length, phosphorylation state, and heterocyclic base” (J Med Chem, 1984).

Experiments:
[1] = molecular target: T1, 2-5A-dependent ribonuclease (Mus musculus) (UniProt Q05921); test: Molar concentration required to displace 50% of the radiolabeled probe from 2-5A (Adenosine dependent endoribonuclease) in endonuclease-nitrocellulose complex
T1 sequence (whole entry): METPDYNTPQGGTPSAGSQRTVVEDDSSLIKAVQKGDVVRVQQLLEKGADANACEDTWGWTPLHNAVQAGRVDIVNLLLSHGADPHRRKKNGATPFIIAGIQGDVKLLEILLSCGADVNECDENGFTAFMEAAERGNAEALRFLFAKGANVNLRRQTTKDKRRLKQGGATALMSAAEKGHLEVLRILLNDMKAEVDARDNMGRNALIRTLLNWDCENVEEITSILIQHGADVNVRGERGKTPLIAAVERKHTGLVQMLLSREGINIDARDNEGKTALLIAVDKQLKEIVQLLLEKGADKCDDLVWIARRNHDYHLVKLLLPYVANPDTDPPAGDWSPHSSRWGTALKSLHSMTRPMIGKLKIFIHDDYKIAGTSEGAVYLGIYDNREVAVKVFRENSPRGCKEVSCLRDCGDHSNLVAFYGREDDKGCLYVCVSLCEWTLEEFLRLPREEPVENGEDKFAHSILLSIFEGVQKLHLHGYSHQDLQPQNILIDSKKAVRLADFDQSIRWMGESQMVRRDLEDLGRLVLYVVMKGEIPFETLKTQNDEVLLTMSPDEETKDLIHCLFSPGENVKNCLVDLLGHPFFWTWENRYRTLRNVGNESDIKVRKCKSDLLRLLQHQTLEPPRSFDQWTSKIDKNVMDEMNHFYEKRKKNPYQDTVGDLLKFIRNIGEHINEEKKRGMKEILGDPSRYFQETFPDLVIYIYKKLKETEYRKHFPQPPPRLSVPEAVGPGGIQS
In short: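 Radiobinding assay of Knight et al. on the 2-5A-dependent endoribonuclease from mouse L cells. Oligomer is added against the radiolabeled probe ppp5'A2'p5'A2'p5'A2'p5'A3'[³²P]p5'C3'p. The value is the oligomer concentration that prevents 50% of the added probe from binding the endonuclease.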

[2] = molecular target: T1, 2-5A-dependent ribonuclease (Mus musculus); test: Molar concentration needed to give 50% prevention of 2-5A (Adenosine dependent endoribonuclease)

Row | Concentration [1] | Concentration [2] | SMILES
1 | 4e-06 |  | Nc1ncnc2c1ncn2[C@@H]1O[C@H](COP(=O)(O)O[C@@H]2[C@H](O)[C@@H](COP(=O)(O)O)O[C@H]2n2cnc3c(N)ncnc32)[C@@H](OP(=O)(O)O)[C@H]1O
2 | 1e-09 |  | Nc1ncnc2c1ncn2C1O[C@H](COP(=O)(O)O[C@H]2C(n3cnc4c(N)ncnc43)O[C@H](COP(=O)(O)O[C@H]3C(n4cnc5c(N)ncnc54)O[C@H](COP(=O)(O)O[C@H]4C(n5cnc6c(N)ncnc65)O[C@H](COP(=O)(O)O[C@H]5C(n6cnc7c(N)ncnc76)O[C@H](COP(=O)(O)O[C@H]6C(n7cnc8c(N)ncnc87)O[C@H](COP(=O)(O)O)[C@H]6O)[C@H]5O)[C@H]4O)[C@H]3O)[C@H]2O)[C@@H](O)[C@H]1O (some centres undefined)
3 | 1.1e-06 | > 0.0001 | O=c1ccn(C2O[C@H](COP(=O)(O)O[C@H]3C(n4ccc(=O)[nH]c4=O)O[C@H](COP(=O)(O)O[C@H]4C(n5ccc(=O)[nH]c5=O)O[C@H](COP(=O)(O)O)[C@H]4O)[C@H]3O)[C@@H](O)[C@H]2O)c(=O)[nH]1 (some centres undefined)
4 | 3.3e-06 | > 0.0001 | Nc1ccn(C2O[C@H](COP(=O)(O)O[C@H]3C(n4ccc(N)nc4=O)O[C@H](COP(=O)(O)O[C@H]4C(n5ccc(N)nc5=O)O[C@H](COP(=O)(O)O)[C@H]4O)[C@H]3O)[C@@H](O)[C@H]2O)c(=O)n1 (some centres undefined)
5 |  | > 0.001 | Nc1ncnc2c1ncn2C1OC(CO)C(O)C1OP(=O)(O)OC[C@H]1OC(n2cnc3c(N)ncnc32)[C@H](O)[C@@H]1O (some centres undefined)
6 | 2e-09 |  | Nc1ncnc2c1ncn2[C@@H]1O[C@H](COP(=O)(O)O[C@@H]2[C@H](O)[C@@H](COP(=O)(O)O[C@@H]3[C@H](O)[C@@H](COP(=O)(O)O)O[C@H]3n3cnc4c(N)ncnc43)O[C@H]2n2cnc3c(N)ncnc32)[C@@H](O)[C@H]1O (stereo in doubt; 11)
7 | 3.3e-06 | > 0.0001 | O=P(O)(O)OC[C@H]1OC(n2cnc3c(O)ncnc32)[C@H](OP(=O)(O)OC[C@H]2OC(n3cnc4c(O)ncnc43)[C@H](OP(=O)(O)OC[C@H]3OC(n4cnc5c(O)ncnc54)[C@H](O)[C@@H]3O)[C@@H]2O)[C@@H]1O (some centres undefined)
8 | 1.3e-08 |  | Nc1ncnc2c1ncn2C1O[C@H](COP(=O)(O)O[C@H]2C(n3cnc4c(N)ncnc43)O[C@H](COP(=O)(O)O[C@H]3C(n4cnc5c(N)ncnc54)O[C@H](COP(=O)(O)O[C@H]4C(n5cnc6c(N)ncnc65)O[C@H](COP(=O)(O)O[C@H]5C(n6cnc7c(N)ncnc76)O[C@H](COP(=O)(O)O[C@H]6C(n7cnc8c(N)ncnc87)O[C@H](CO)[C@H]6O)[C@H]5O)[C@H]4O)[C@H]3O)[C@H]2O)[C@@H](O)[C@H]1O (some centres undefined)
9 | 8e-10 | 1e-06 | Nc1ncnc2c1ncn2[C@@H]1O[C@H](COP(=O)(O)O[C@@H]2[C@H](O)[C@@H](COP(=O)(O)O[C@@H]3[C@H](O)[C@@H](COP(=O)(O)O)O[C@H]3n3cnc4c(N)ncnc43)O[C@H]2n2cnc3c(N)ncnc32)[C@@H](O)[C@H]1O (stereo in doubt; 2)
10 | 2.6e-07 | > 0.00013 | O=P(O)(O)OP(=O)(O)OP(=O)(O)OCC1OC(n2cnc3c(O)ncnc32)C(OP(=O)(O)OCC2OC(n3cnc4c(O)ncnc43)C(OP(=O)(O)OC[C@H]3OC(n4cnc5c(O)ncnc54)[C@H](O)[C@@H]3O)C2O)C1O (some centres undefined)
11 | 2e-05 | > 0.0002 | Nc1ncnc2c1ncn2C1O[C@H](COP(=O)(O)O[C@H]2C(n3cnc4c(N)ncnc43)O[C@H](COP(=O)(O)O)[C@H]2O)[C@@H](O)[C@H]1O (some centres undefined)
12 | 5e-10 |  | Nc1ncnc2c1ncn2[C@@H]1O[C@H](COP(=O)(O)O[C@@H]2[C@H](O)[C@@H](COP(=O)(O)O[C@@H]3[C@H](O)[C@@H](COP(=O)(O)OP(=O)(O)OP(=O)(O)O)O[C@H]3n3cnc4c(N)ncnc43)O[C@H]2n2cnc3c(N)ncnc32)[C@@H](O)[C@H]1O
13 | 2.2e-08 | 1e-05 | Nc1ncnc2c1ncn2[C@@H]1O[C@H](COP(=O)(O)O[C@@H]2[C@H](O)[C@@H](COP(=O)(O)O[C@@H]3[C@H](O)[C@@H](COP(=O)(O)O[C@@H]4[C@H](O)[C@@H](CO)O[C@H]4n4cnc5c(N)ncnc54)O[C@H]3n3cnc4c(N)ncnc43)O[C@H]2n2cnc3c(N)ncnc32)[C@@H](O)[C@H]1O
14 | 7e-10 | 1e-06 | Nc1ncnc2c1ncn2[C@@H]1O[C@H](COP(=O)(O)O[C@@H]2[C@H](O)[C@@H](COP(=O)(O)O[C@@H]3[C@H](O)[C@@H](COP(=O)(O)O[C@@H]4[C@H](O)[C@@H](COP(=O)(O)O)O[C@H]4n4cnc5c(N)ncnc54)O[C@H]3n3cnc4c(N)ncnc43)O[C@H]2n2cnc3c(N)ncnc32)[C@@H](O)[C@H]1O
15 | 4e-07 |  | Nc1ncnc2c1ncn2[C@@H]1O[C@H](COP(=O)(O)O[C@@H]2[C@H](O)[C@@H](COP(=O)(O)O)O[C@H]2n2cnc3c(N)ncnc32)[C@@H](O)[C@H]1OP(=O)(O)O
16 | 8e-07 | > 0.0001 | Nc1ncnc2c1ncn2[C@@H]1O[C@H](COP(=O)(O)O[C@@H]2[C@H](O)[C@@H](COP(=O)(O)O[C@@H]3[C@H](O)[C@@H](CO)O[C@H]3n3cnc4c(N)ncnc43)O[C@H]2n2cnc3c(N)ncnc32)[C@@H](O)[C@H]1O
17 | 9e-10 | 5e-07 | Nc1ncnc2c1ncn2C1O[C@H](COP(=O)(O)O[C@H]2C(n3cnc4c(N)ncnc43)O[C@H](COP(=O)(O)O[C@H]3C(n4cnc5c(N)ncnc54)O[C@H](COP(=O)(O)O[C@H]4C(n5cnc6c(N)ncnc65)O[C@H](COP(=O)(O)O[C@H]5C(n6cnc7c(N)ncnc76)O[C@H](COP(=O)(O)O)[C@H]5O)[C@H]4O)[C@H]3O)[C@H]2O)[C@@H](O)[C@H]1O (some centres undefined)
18 | 1.3e-08 | 7e-06 | Nc1ncnc2c1ncn2C1O[C@H](COP(=O)(O)O[C@H]2C(n3cnc4c(N)ncnc43)O[C@H](COP(=O)(O)O[C@H]3C(n4cnc5c(N)ncnc54)O[C@H](COP(=O)(O)O[C@H]4C(n5cnc6c(N)ncnc65)O[C@H](COP(=O)(O)O[C@H]5C(n6cnc7c(N)ncnc76)O[C@H](CO)[C@H]5O)[C@H]4O)[C@H]3O)[C@H]2O)[C@@H](O)[C@H]1O (some centres undefined)
